This note sets out measurements from PubChem BioAssay.

The source made the active and inactive calls.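 Rule for the calls, unless noted: active = GFP response above 150% of the DMSO level; inconclusive = fewer than 70 events counted for a yeast strain; inactive = the rest.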

Assay [1] in a line: hit retest on RPL19A-GFP reporter strain – cell-based, S. cerevisiae, flow cytometry, cherry picks, mother/daughter gates, confirmation (AID 2270;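 active = GFP response below 50% of the DMSO control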). The note with it: 3 h, at 10 µM, stronger effect = lower value, 100 = same GFP as DMSO wells. A general note: Flow cytometry measures light scatter and fluorescence of single cells or particles in a stream.
A short description of assay [2]: yeast TOR pathway reporter LAP4-GFP change – cell-based, cherry picks, flow cytometry, mother/daughter gates, confirmation (AID 2271;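 active = GFP response above 150% of the DMSO control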;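 note: ratio of sample to DMSO plate mean so 100% equals DMSO level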). The note with it: S. cerevisiae LAP4-GFP strain, 3 h, at 10 µM, stronger effect = higher value, 100 means same as DMSO control. The gist of the method: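 Test system: GFP-fusion yeast strain / Amount: 0.2 OD600 cells / Buffer or medium: SC medium / Dosing: 10 µM single dose / Incubation: compound exposure 3 h at 30 °C, end-over-end rotation / Detection: HT flow cytometry, GFP fluorescence channel / Evaluation: median GFP fluorescence as percent of plate-mean DMSO wells / Control set: DMSO-only negative wells, rapamycin 400 ng/mL positive wells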

Assay [3] can be described thus: TOR pathway reporter MEP2-GFP, retest of hits – S. cerevisiae, flow cytometry GFP, cherry picks, confirmation (AID 2272;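 active = GFP response above 150% of the DMSO control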;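 note: ratio of well signal to plate DMSO mean so 100% equals DMSO level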). To be noted: S. cerevisiae MEP2-GFP strain, 3 h, at 10 µM, stronger effect = higher value.
Assay [4] can be described thus: yeast AGP1-GFP fluorescence change, single-dose – cell-based, flow cytometry, S. cerevisiae, cherry picks, confirmation (AID 2273).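 Note: median GFP channel fluorescence over the whole cell population gate.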 The note with it: S. cerevisiae AGP1-GFP strain, 3 h, at 10 µM.
A short description of assay [5]: TOR pathway CIT2 reporter hit retest – S. cerevisiae, GFP fusion, cherry picks, mother/daughter gates, confirmation (AID 2274). To be noted: S. cerevisiae CIT2-GFP strain, flow cytometry, 3 h, at 10 µM, stronger effect = higher value.
[6] abbreviates: measured here: daughter cell gate.
Setting [7] is: measured here: mother cell gate.
Setting [8] is: measured here: daughter cell gate response.
The mark [9] stands for this setting: measured here: mother cell gate response.

`CCCc1cc(=O)n(-c2nc3ccccc3s2)[nH]1`: the GFP response vs DMSO in assay [1] was 102% (inactive); in assay [1] (setting [6]), 102%; in assay [1] (setting [7]), 101%; in assay [3], 99% (inactive). The results for the GFP response relative to DMSO in assay [2], in assay [2] (setting [8]) and in assay [2] (setting [9]) were 101% (inactive), 101% and 99.4%, respectively. The GFP response, % of DMSO is 104% (inactive) in assay [4], 97.3% (inactive) in assay [5], 97.4% in assay [5] (setting [6]) and 96.8% in assay [5] (setting [7]).

With `Cc1cc(=O)n(-c2ccc3ccccc3n2)[nH]1`, the GFP response vs DMSO in assay [1] is 106% (inactive); in assay [1] (setting [6]), 109%; in assay [1] (setting [7]), 103%; in assay [3], 102% (inactive). Besides, the GFP response relative to DMSO in assay [2] is 115% (inactive); in assay [2] (setting [8]) it was 120%; in assay [2] (setting [9]), 116%. In addition, the GFP response, % of DMSO in assay [4] is 99.6% (inactive); in assay [5], 112% (inactive); in assay [5] (setting [6]), 114%; in assay [5] (setting [7]), 107%.

Take `CCCc1[nH]nc2c1C(c1ccc(OCCN3CCOCC3)c(OCC)c1)C(C#N)=C(N)O2` (configuration not stated): the GFP response vs DMSO in assay [1] was 98.4% (inactive); in assay [1] (setting [6]), 98.4%; in assay [1] (setting [7]) it was 98.9%; in assay [3], 97.8% (inactive). Also, the GFP response relative to DMSO is 90.2% (inactive) in assay [2], 95.6% in assay [2] (setting [8]) and 91.1% in assay [2] (setting [9]). In addition, the GFP response, % of DMSO in assay [4] was 97.8% (inactive); in assay [5], 107% (inactive); in assay [5] (setting [6]), 105%; in assay [5] (setting [7]), 108%.

For `CC(=O)c1ccc(N2CCN(C(=O)c3ccc(Br)cc3)CC2)c(F)c1`, the GFP response vs DMSO is 111% (inactive) in assay [1], 95.4% in assay [1] (setting [6]), 110% in assay [1] (setting [7]) and 117% (inactive) in assay [3]. Moreover, the figures for the GFP response relative to DMSO in assay [2], in assay [2] (setting [8]) and in assay [2] (setting [9]) were 160% (active), 117% and 160%, respectively. Further, the GFP response, % of DMSO in assay [4] is 115% (inactive); in assay [5], 111% (inactive); in assay [5] (setting [6]), 88.1%; in assay [5] (setting [7]), 104%.

Take `CC(=O)Oc1ccc(N2C(=O)C3C4C=CC(CO)(O4)C3C2=O)cc1` (configuration not stated): the GFP response vs DMSO in assay [1] is 103% (inactive); in assay [1] (setting [6]), 104%; in assay [1] (setting [7]), 97.8%; in assay [3] it was 107% (inactive). Besides, the GFP response relative to DMSO in assay [2] is 120% (inactive); in assay [2] (setting [8]), 120%; in assay [2] (setting [9]), 120%. In addition, the GFP response, % of DMSO is 101% (inactive) in assay [4], 109% (inactive) in assay [5], 112% in assay [5] (setting [6]) and 104% in assay [5] (setting [7]).

On to `CCOc1ccc(C(=O)/C=C/c2ccc(SC)cc2)cc1`, for which the GFP response vs DMSO in assay [1] was 98% (inactive); in assay [1] (setting [6]) it was 100%; in assay [1] (setting [7]), 96.8%; in assay [3], 101% (inactive). Further, the GFP response relative to DMSO in assay [2] was 102% (inactive); in assay [2] (setting [8]) it was 99.1%; in assay [2] (setting [9]), 103%. In addition, the GFP response, % of DMSO was 102% (inactive) in assay [4], 100% (inactive) in assay [5], 99.2% in assay [5] (setting [6]) and 80.9% in assay [5] (setting [7]).

Regarding `COc1cc(/C=C/C(=O)c2c(O)ccc3c(C)cc(=O)oc23)ccc1O`, the GFP response vs DMSO in assay [1] is 95% (inactive); in assay [1] (setting [6]) it was 94.4%; in assay [1] (setting [7]), 95.8%; in assay [3], 98.3% (inactive). In addition, the GFP response relative to DMSO in assay [2] was 124% (inactive); in assay [2] (setting [8]), 120%; in assay [2] (setting [9]), 130%. Besides, the GFP response, % of DMSO is 92.5% (inactive) in assay [4], 96.9% (inactive) in assay [5], 101% in assay [5] (setting [6]) and 93.8% in assay [5] (setting [7]).

Regarding `CCOc1ccc(C(Nc2cccnc2)c2cc(Cl)c3cccnc3c2O)cc1` (configuration not stated), the GFP response vs DMSO in assay [1] is 99.6% (inactive); in assay [1] (setting [6]), 104%; in assay [1] (setting [7]), 95.6%; in assay [3], 122% (inactive). Also, the GFP response relative to DMSO was 164% (active) in assay [2], 144% in assay [2] (setting [8]) and 170% in assay [2] (setting [9]). For the same compound, the GFP response, % of DMSO is 93.9% (inactive) in assay [4], 101% (inactive) in assay [5], 108% in assay [5] (setting [6]) and 94.9% in assay [5] (setting [7]).

In the case of `CCc1sc(C(=O)N2CCc3ccccc32)cc1C`, the GFP response vs DMSO in assay [1] was 94.9% (inactive); in assay [1] (setting [6]) it was 93.3%; in assay [1] (setting [7]), 94.6%; in assay [3], 99.3% (inactive). Further, the figures for the GFP response relative to DMSO in assay [2], in assay [2] (setting [8]) and in assay [2] (setting [9]) were 114% (inactive), 111% and 114%, respectively. The GFP response, % of DMSO was 96.8% (inactive) in assay [4], 87.5% (inactive) in assay [5], 85.2% in assay [5] (setting [6]) and 88.2% in assay [5] (setting [7]).

As for `Oc1c(CN2CCCCC2)cc(Br)c2cccnc12`, the GFP response vs DMSO was 106% (inactive) in assay [1], 103% in assay [1] (setting [6]), 105% in assay [1] (setting [7]) and 118% (inactive) in assay [3]. The values for the GFP response relative to DMSO in assay [2], in assay [2] (setting [8]) and in assay [2] (setting [9]) were 208% (active), 181% and 208%, respectively. Also, the GFP response, % of DMSO is 96.7% (inactive) in assay [4], 102% (inactive) in assay [5], 104% in assay [5] (setting [6]) and 91% in assay [5] (setting [7]).

With `Cc1cc(C)nc(S/C=C/C(=O)c2ccccc2F)n1`, the GFP response vs DMSO is 103% (inactive) in assay [1], 102% in assay [1] (setting [6]), 102% in assay [1] (setting [7]) and 107% (inactive) in assay [3]. Further, the results for the GFP response relative to DMSO in assay [2], in assay [2] (setting [8]) and in assay [2] (setting [9]) were 120% (inactive), 119% and 123%, respectively. Besides, the GFP response, % of DMSO was 94.3% (inactive) in assay [4], 95.2% (inactive) in assay [5], 98.1% in assay [5] (setting [6]) and 92.3% in assay [5] (setting [7]).

With `Cc1nn(Cc2ccc([N+](=O)[O-])cc2)c(=O)n1-c1cccc(Cl)c1`, the GFP response vs DMSO in assay [1] was 96% (inactive); in assay [1] (setting [6]), 96.6%; in assay [1] (setting [7]) it was 96.6%; in assay [3], 98.3% (inactive). In addition, the values for the GFP response relative to DMSO in assay [2], in assay [2] (setting [8]) and in assay [2] (setting [9]) were 96.7% (inactive), 97.6% and 96.1%, respectively. The GFP response, % of DMSO in assay [4] was 95.4% (inactive); in assay [5], 99.7% (inactive); in assay [5] (setting [6]) it was 101%; in assay [5] (setting [7]), 99.7%.

Consider `O=C1C(=O)N(Cc2ccccc2)C(c2cccc(O)c2)/C1=C(\O)c1ccc2c(c1)OCCO2` (configuration not stated), for which the GFP response vs DMSO in assay [1] was 100% (inactive); in assay [1] (setting [6]) it was 100%; in assay [1] (setting [7]), 100%; in assay [3], 100% (inactive). Besides, the GFP response relative to DMSO in assay [2] was 95% (inactive); in assay [2] (setting [8]) it was 95.6%; in assay [2] (setting [9]), 98.3%. Moreover, the GFP response, % of DMSO is 95.2% (inactive) in assay [4], 108% (inactive) in assay [5], 106% in assay [5] (setting [6]) and 109% in assay [5] (setting [7]).

In the case of `O=[N+]([O-])c1cc(Cl)c2cccnc2c1O`, the GFP response vs DMSO in assay [1] was 100% (inactive); in assay [1] (setting [6]) it was 94.9%; in assay [1] (setting [7]), 102%; in assay [3], 118% (inactive). The GFP response relative to DMSO in assay [2] is 174% (active); in assay [2] (setting [8]), 141%; in assay [2] (setting [9]) it was 181%. In addition, the GFP response, % of DMSO was 100% (inactive) in assay [4], 99.3% (inactive) in assay [5], 96.4% in assay [5] (setting [6]) and 94.5% in assay [5] (setting [7]).

As to `COCCN(CCOC)S(=O)(=O)c1ccc(C(=O)Nc2nnc(C3CC3)o2)cc1`, the GFP response vs DMSO in assay [1] was 101% (inactive); in assay [1] (setting [6]), 99.8%; in assay [1] (setting [7]), 101%; in assay [3], 100% (inactive). Moreover, the GFP response relative to DMSO in assay [2] is 93.8% (inactive); in assay [2] (setting [8]) it was 94.1%; in assay [2] (setting [9]), 95.2%. In addition, the GFP response, % of DMSO in assay [4] is 101% (inactive); in assay [5] it was 106% (inactive); in assay [5] (setting [6]), 105%; in assay [5] (setting [7]), 106%.

With `CCCc1[nH]nc2c1C(c1ccc(OC)c(CSC3=NCCS3)c1)C(C#N)=C(N)O2` (configuration not stated), the GFP response vs DMSO in assay [1] was 96.8% (inactive); in assay [1] (setting [6]), 97.3%; in assay [1] (setting [7]), 97.6%; in assay [3] it was 97.5% (inactive). The GFP response relative to DMSO is 109% (inactive) in assay [2], 109% in assay [2] (setting [8]) and 107% in assay [2] (setting [9]). Besides, the GFP response, % of DMSO in assay [4] is 105% (inactive); in assay [5] it was 95% (inactive); in assay [5] (setting [6]), 94.6%; in assay [5] (setting [7]), 94.5%.

As to `Cc1cccc(NC(=O)CCCN2C(=O)c3cccc4cccc(c34)C2=O)c1`, the GFP response vs DMSO was 101% (inactive) in assay [1], 96.9% in assay [1] (setting [6]), 100% in assay [1] (setting [7]) and 99% (inactive) in assay [3]. Moreover, the GFP response relative to DMSO in assay [2] was 94.4% (inactive); in assay [2] (setting [8]), 95.9%; in assay [2] (setting [9]) it was 94.1%. In addition, the GFP response, % of DMSO in assay [4] is 98.8% (inactive); in assay [5] it was 98.8% (inactive); in assay [5] (setting [6]) it was 97.4%; in assay [5] (setting [7]), 99.3%.
